# Results as given in ChEMBL document CHEMBL4145643, “Antiplasmodial β-Triketone-Flavanone Hybrids from the Flowers of the Australian Tree Corymbia torelliana” (J Nat Prod, 2018).
# Activity calls are given as the source filed them. No cut-off for these calls is given here.
# What was measured:
# HEK293 = assay: Cytotoxicity against human HEK293 cells at 40 uM after 72 hrs by resazurin dye based fluorescence assay; assay type: cell-based; settings: hek293, 72 h
# Summary of the method: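 HEK293 cells grown in DMEM with 10% FBS, seeded at 2000 cells/well 24 h before dosing. Compounds given as in the parasite assay (top 40 μM), 72 h at 37 °C and 5% CO2. Medium then replaced with 44 μM resazurin; fluorescence (530/595 nm) read after a further 5–6 h. Normalized to in-plate controls.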
# Plasmodium falciparum [1] = assay: Antiplasmodial activity against drug-sensitive Plasmodium falciparum 3D7 ring stage infected in human erythrocytes after 72 hrs by DAPI staining based method; assay type: functional, organism-based; settings: 3D7, 72 h
# Summary of the method: (§1)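 Sorbitol-synchronized ring-stage parasites in O+ erythrocytes (2% parasitemia, 0.3% hematocrit), culture medium RPMI-1640 with Albumax and human serum. 16-point dilution series, 40 μM to 0.5 nM, 72 h at 95% N2/5% O2/5% CO2. Parasites stained with DAPI in Triton X-100/saponin permeabilization buffer, counted by confocal imaging. Normalized to 0.4% DMSO and 5 μM puromycin controls. IC50 from four-parameter logistic fit.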
# Plasmodium falciparum [2] = assay: Antiplasmodial activity against 4-aminoquinoline/antifolates-resistant Plasmodium falciparum Dd2 ring stage infected in human erythrocytes after 72 hrs by DAPI staining based method; assay type: functional, organism-based; settings: Dd2, 72 h
# Summary of the method: (§2)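 Sorbitol-synchronized ring-stage parasites at 2% parasitemia, 0.3% hematocrit in human O+ erythrocytes. 16-point concentration-response, 40 μM to 0.5 nM. DAPI added in permeabilization buffer (Triton X-100, saponin, EDTA). Parasites counted by confocal high-content imaging. Normalized to DMSO and 5 μM puromycin controls. IC50 from four-parameter logistic fit.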
# Plasmodium falciparum [3] = assay: Antiplasmodial activity against 4-aminoquinoline/antifolates-resistant Plasmodium falciparum Dd2 ring stage infected in human erythrocytes at 40 uM after 72 hrs by DAPI staining based method; assay type: functional
# Summary of the method: as §2, with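 “erythrocytes. Culture medium: RPMI-1640 with glutamine, hypoxanthine, Albumax, human serum.” for “erythrocytes.”, “nM. Incubated 72 h under 95% N2, 5% O2, 5% CO2.” for “nM.”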
# Plasmodium falciparum [4] = assay: Antiplasmodial activity against drug-sensitive Plasmodium falciparum 3D7 ring stage infected in human erythrocytes at 40 uM after 72 hrs by DAPI staining based method; assay type: functional, organism-based; summary of the method: as §1
SMILES,IC50 (Plasmodium falciparum [1]),Activity (HEK293; 40 µM),other results
C[C@H]1[C@H](OC(=O)CCC(=O)O)O[C@@H]2O[C@@]3(C)CC[C@H]4[C@H](C)CC[C@@H]1[C@@]24OO3 [ARTESUNATE],0.001 µM,–,"Activity (HEK293; 20 µM, in the assay text read “20 uM” for “40 uM”): 94%"
C[C@H]1[C@@H](O)O[C@@H]2O[C@@]3(C)CC[C@H]4[C@H](C)CC[C@@H]1[C@@]24OO3 [ARTENIMOL],0.0004 µM,–,"Activity (HEK293; 20 µM, in the assay text read “at 20 uM” for “at 40 uM”): 83%; IC50 (Plasmodium falciparum [2]): 0.00043 µM"
Cc1c(O)c2c(c3c1OC1=C(C(=O)C(C)(C)C(=O)C1(C)C)[C@@H]3CC(C)C)O[C@H](c1ccccc1)CC2=O,7.2 µM,Non-Toxic,–
CCc1nc(N)nc(N)c1-c1ccc(Cl)cc1 [PYRIMETHAMINE],–,62%,Activity (Plasmodium falciparum [3]): 62%
CC(C)C[C@H]1C[C@@]2(CC[C@H]3C[C@@H]2C3(C)C)OC2=C1C(=O)C(C)(C)C(=O)C2(C)C,16.6 µM,Non-Toxic,Activity (Plasmodium falciparum [3]): inactive
CC(C)CC[C@]1(O)[C@H](O)C(C)(C)[C@@H](O)C(C)(C)[C@@H]1O,–,Non-Toxic,Activity (Plasmodium falciparum [3]): inactive; Activity (Plasmodium falciparum [4]): inactive
CCN(CC)CCCC(C)Nc1ccnc2cc(Cl)ccc12 (stereo not given) [CHLOROQUINE],–,Non-Toxic,–
Cc1c(O)c2c(c3c1OC1=C(C(=O)C(C)(C)C(=O)C1(C)C)[C@H]3CC(C)C)O[C@H](c1ccccc1)CC2=O,7.2 µM,Non-Toxic,–
Cc1c(O)c([C@@H](CC(C)C)C2=C(O)C(C)(C)C(=O)C(C)(C)C2=O)c(O)c2c1O[C@H](c1ccccc1)CC2=O,3.2 µM,75%,–
Cc1c2c(c(O)c3c1OC1=C(C(=O)C(C)(C)C(=O)C1(C)C)C3CC(C)C)C(=O)C[C@@H](c1ccccc1)O2 (stereo not given in full),9.8 µM,Non-Toxic,IC50 (Plasmodium falciparum [2]): 11.9 µM
Cc1c(O)c([C@H](CC(C)C)C2=C(O)C(C)(C)C(=O)C(C)(C)C2=O)c(O)c2c1O[C@H](c1ccccc1)CC2=O,3.2 µM,75%,–
